The values that follow come from ChEMBL document CHEMBL1143672, “Synthesis and pharmacology of site-specific cocaine abuse treatment agents: restricted rotation analogues of methylphenidate” (J Med Chem, 2007).

Assay [1] concerns the target Sodium-dependent serotonin transporter (Rattus norvegicus) (UniProt P31652). The assay can be described thus: Displacement of [3H]citalopram from 5HTT in Sprague-Dawley rat cerebrum at 10 uM. (In general: Displacement assays read how much labelled ligand stays bound in the presence of the test substance.)
In assay [2] the target is Norepinephrine transporter (Rattus norvegicus) (UniProt Q9WTR4). The assay can be described thus: Displacement of [3H]nisoxetine from NET in Sprague-Dawley rat cortical tissue at 10 uM.
Sequence of Norepinephrine transporter (Rattus norvegicus) (Q9WTR4 as listed by the source): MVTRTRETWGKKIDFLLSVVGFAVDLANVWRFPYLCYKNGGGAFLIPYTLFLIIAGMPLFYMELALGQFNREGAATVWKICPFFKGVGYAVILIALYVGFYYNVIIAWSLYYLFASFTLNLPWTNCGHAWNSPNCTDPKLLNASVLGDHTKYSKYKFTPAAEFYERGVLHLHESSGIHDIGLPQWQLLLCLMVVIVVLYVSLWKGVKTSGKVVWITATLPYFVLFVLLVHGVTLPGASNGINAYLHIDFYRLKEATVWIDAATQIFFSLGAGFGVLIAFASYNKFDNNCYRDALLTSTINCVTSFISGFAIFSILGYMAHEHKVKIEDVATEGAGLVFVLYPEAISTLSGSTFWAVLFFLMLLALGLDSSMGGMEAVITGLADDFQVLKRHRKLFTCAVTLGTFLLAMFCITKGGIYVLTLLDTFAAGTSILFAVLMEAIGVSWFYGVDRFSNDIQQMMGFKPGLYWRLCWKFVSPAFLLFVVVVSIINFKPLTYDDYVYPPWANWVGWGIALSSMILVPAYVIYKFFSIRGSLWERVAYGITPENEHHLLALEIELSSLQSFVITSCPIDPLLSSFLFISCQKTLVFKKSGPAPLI
The target of assay [3] is Monoamine transporters; serotonin & dopamine (Rattus norvegicus) (UniProt P31652+P23977). Put plainly: Selectivity for rat DAT over rat 5HTT. It is filed as protein assay.
Sequence of Monoamine transporters; serotonin & dopamine (Rattus norvegicus) (P23977 whole entry, looked up): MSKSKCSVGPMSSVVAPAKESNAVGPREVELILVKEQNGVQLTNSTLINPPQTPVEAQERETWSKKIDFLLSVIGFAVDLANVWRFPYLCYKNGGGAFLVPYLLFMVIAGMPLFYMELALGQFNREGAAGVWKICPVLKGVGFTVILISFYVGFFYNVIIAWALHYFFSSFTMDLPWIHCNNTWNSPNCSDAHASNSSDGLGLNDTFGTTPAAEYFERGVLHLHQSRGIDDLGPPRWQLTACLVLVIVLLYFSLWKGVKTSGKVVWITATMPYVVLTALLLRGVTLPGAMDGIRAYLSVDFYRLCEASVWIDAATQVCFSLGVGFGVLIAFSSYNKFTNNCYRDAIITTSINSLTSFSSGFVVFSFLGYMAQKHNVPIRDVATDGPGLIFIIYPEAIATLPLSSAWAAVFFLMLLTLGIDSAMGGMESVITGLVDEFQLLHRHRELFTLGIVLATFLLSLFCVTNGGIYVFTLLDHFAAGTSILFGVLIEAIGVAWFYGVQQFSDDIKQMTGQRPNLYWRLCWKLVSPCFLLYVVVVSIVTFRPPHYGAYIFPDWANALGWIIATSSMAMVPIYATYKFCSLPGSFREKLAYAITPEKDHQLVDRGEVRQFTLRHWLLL
Sequence of Monoamine transporters; serotonin & dopamine (Rattus norvegicus) (P31652 whole entry, looked up): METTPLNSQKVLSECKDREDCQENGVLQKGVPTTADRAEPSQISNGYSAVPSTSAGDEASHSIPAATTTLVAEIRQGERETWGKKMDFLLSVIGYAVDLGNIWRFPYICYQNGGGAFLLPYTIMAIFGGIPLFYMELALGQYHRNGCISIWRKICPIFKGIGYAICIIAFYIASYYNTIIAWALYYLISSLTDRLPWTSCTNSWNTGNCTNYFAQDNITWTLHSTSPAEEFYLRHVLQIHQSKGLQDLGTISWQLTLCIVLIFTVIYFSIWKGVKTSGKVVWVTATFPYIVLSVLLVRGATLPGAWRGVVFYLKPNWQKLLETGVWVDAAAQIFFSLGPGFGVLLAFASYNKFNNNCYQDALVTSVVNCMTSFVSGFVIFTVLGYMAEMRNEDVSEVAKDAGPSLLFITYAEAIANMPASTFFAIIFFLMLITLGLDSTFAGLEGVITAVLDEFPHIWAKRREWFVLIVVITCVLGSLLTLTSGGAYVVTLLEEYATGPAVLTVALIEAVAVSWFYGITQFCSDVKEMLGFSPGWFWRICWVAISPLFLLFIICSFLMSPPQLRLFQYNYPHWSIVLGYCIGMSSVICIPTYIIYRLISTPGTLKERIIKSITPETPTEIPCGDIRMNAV
Assay [4] deals with T1, Sodium-dependent dopamine transporter (Rattus norvegicus, UniProt P23977). The assay can be described thus: Inhibition of [3H]DA uptake at DAT in Sprague-Dawley rat striatum. The method in brief:
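Uptake of [3H]dopamine into the S1 fraction of rat striatal homogenate; IC50 from curves fit by nonlinear regression.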

For assay [5], the target named is T1, Sodium-dependent dopamine transporter. The assay can be described thus: Displacement of [3H]WIN-35428 from DAT in Sprague-Dawley rat striatum.
For assay [6], the target named is Monoamine transporters; Norepinephrine & serotonin (Rattus norvegicus) (UniProt P31652+Q9WTR4). Put plainly: Selectivity for rat NET over rat 5HTT. It is filed as protein assay.
Sequence of Monoamine transporters; Norepinephrine & serotonin (Rattus norvegicus) (P31652 whole entry): as the sequence (P31652 whole entry, looked up) above
Sequence of Monoamine transporters; Norepinephrine & serotonin (Rattus norvegicus) (Q9WTR4 1-597): as the sequence (Q9WTR4 as listed by the source) above
For assay [7], the target named is Monoamine transporters; Norepininephrine & dopamine (Rattus norvegicus) (UniProt P23977+Q9WTR4). The assay can be described thus: Selectivity for rat DAT over rat NET. It is filed as protein assay.
The target in assay [8] is Norepinephrine transporter (Rattus norvegicus, UniProt Q9WTR4). The assay can be described thus: Displacement of [3H]nisoxetine from NET in Sprague-Dawley rat cortical tissue.
Sequence of Norepinephrine transporter (Q9WTR4 whole entry): as the sequence (Q9WTR4 as listed by the source) above
For assay [9], the target named is Sodium-dependent serotonin transporter (Rattus norvegicus, UniProt P31652). The assay can be described thus: Displacement of [3H]citalopram from 5HTT in Sprague-Dawley rat cerebrum. The method in brief:
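Rat cortical P2 fraction in 25 mM sodium phosphate, pH 7.7 at 0 °C; 2 nM [3H]citalopram, 3 h at 0 °C; filtration. Nonspecific binding with 1 µM clomipramine. Compounds in water, dilute DMSO or methanol (≤0.3% solvent). Data corrected for filter binding; IC50 by nonlinear regression, Ki by Cheng-Prusoff.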

The target of assay [10] is Norepinephrine transporter (Rattus norvegicus) (UniProt Q9WTR4). Put plainly: Displacement of [3H]nisoxetine from NET in Sprague-Dawley rat cortical tissue at 5 uM.

T1 sequence (P23977 whole entry): as the sequence (P23977 whole entry, looked up) above
Sequence of Sodium-dependent serotonin transporter (Rattus norvegicus) (P31652 whole entry): as the sequence (P31652 whole entry, looked up) above
Sequence of Sodium-dependent serotonin transporter (P31652 whole entry): as the sequence (P31652 whole entry, looked up) above

Broadly, the inhibition is the relative decrease from the control value, in per cent. Higher therefore signals a strong effect. As usually defined, the IC50 is the concentration that inhibits the measured activity by half. The low end stands for greater potency, the high end for weaker potency. A word on the Ki: it is the dissociation constant of the complex between target and ligand, obtained from inhibition or displacement. On to `c1ccc(CC2CCCCN2)cc1` (stereo not drawn), for which the inhibition in assay [1] amounted to 22%; in assay [2], 36%. Moreover, in assay [3], the Selectivity ratio was more than 1.6. This compound also registered an IC50 in assay [4] of 8.8 µM. The same compound registered a Ki in assay [5] of 6.36 µM.

For the compound `Clc1ccccc1[C@H]1CCCN2CCCC[C@H]12` (relative stereo), the Selectivity ratio in assay [6] was 0.67; in [3], 3.8; in assay [7], 5.7. This compound also showed an IC50 in assay [4] of 1.26 µM. The Ki was found to be 0.48 µM in assay [5], 2.75 µM in assay [8] and 1.84 µM in assay [9]. In assay [10], the inhibition came to 58%.
